System: Eimeria tenella
Assay: Minimum effective concentration for anti-coccidial activity against […] coccidian parasite Eimeria tenella in chicks expressed as mmol/kg of feed
Type: functional
In short: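 Chicks kept on feed containing test drug, then challenged with *Eimeria tenella* oocysts. Activity is scored as the degree of lesion control in the ceca of treated, challenged birds. The lowest feed concentration that controls lesions is taken as the MEC. Values are usually reproducible within one 2-fold dilution (±0.3 in log(1/MEC)).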

Row | SMILES | Log 1/MEC
1 | O=c1cnn(-c2ccc(S(=O)(=O)N3CCOCC3)c(Cl)c2)c(=O)[nH]1 | 1.09
2 | Cc1cc(-n2ncc(=O)[nH]c2=O)cc(Cl)c1S(=O)(=O)N(C)C | 0.76
3 | O=c1cnn(-c2ccc(S(=O)(=O)N3CCCCC3)c(Cl)c2)c(=O)[nH]1 | 0.17
4 | Cc1cc(-n2ncc(=O)[nH]c2=O)cc(C)c1S(=O)(=O)N1CCOCC1 | 1.39
5 | O=c1cnn(-c2cc(Cl)c(S(=O)(=O)N3CCOCC3)c(Cl)c2)c(=O)[nH]1 | 1.13
6 | O=c1cnn(-c2cccc(Cl)c2)c(=O)[nH]1 | 0.25
7 | O=c1cnn(-c2ccc(S(=O)(=O)N3CCC(O)CC3)c(Cl)c2)c(=O)[nH]1 | -0.11
8 | Cc1cc(C)cc(-n2ncc(=O)[nH]c2=O)c1 | 0.86
9 | Cc1cc(Cl)cc(-n2ncc(=O)[nH]c2=O)c1 | 1.2
10 | O=c1cnn(-c2ccc(S(=O)(=O)c3ccc(Cl)cc3)cc2)c(=O)[nH]1 | 1.96
11 | Cc1cc(-n2ncc(=O)[nH]c2=O)cc(Cl)c1Sc1ccc(Cl)cc1 | 3.28
12 | CCc1cc(-n2ncc(=O)[nH]c2=O)cc(C)c1Sc1ccc(Cl)cc1 | 0.79
13 | COc1c(Cl)cc(-n2ncc(=O)[nH]c2=O)cc1Cl | 0.06
14 | O=c1cnn(-c2cc(Cl)c(S(=O)(=O)c3ccc(Cl)cc3)c(Cl)c2)c(=O)[nH]1 | 2.94
15 | Cc1cc(-n2ncc(=O)[nH]c2=O)cc(Cl)c1S(=O)(=O)N1CCSCC1 | 0.53
16 | O=c1cnn(-c2cc(Cl)cc(Cl)c2)c(=O)[nH]1 | 1.81
17 | O=c1cnn(-c2ccccc2)c(=O)[nH]1 | -0.42
18 | O=c1cnn(-c2ccc(Sc3ccc(Cl)cc3)c(Cl)c2)c(=O)[nH]1 | 2.26
19 | O=c1cnn(-c2ccc(S(=O)(=O)c3ccc(Cl)cc3)c(Cl)c2)c(=O)[nH]1 | 2.3
20 | CS(=O)(=O)c1c(Cl)cc(-n2ncc(=O)[nH]c2=O)cc1Cl | 0.13
21 | O=c1cnn(-c2cc(Cl)c(Sc3ccc(Cl)cc3)c(Cl)c2)c(=O)[nH]1 | 3.3
22 | O=c1cnn(-c2ccc(S(=O)(=O)c3ccc(Br)cc3)cc2)c(=O)[nH]1 | 1.71
23 | Cc1cc(-n2ncc(=O)[nH]c2=O)cc(C)c1S(=O)(=O)c1ccc(Cl)cc1 | 2.59

Row | SMILES | Log 1/MEC
24 | Cc1cc(-n2ncc(=O)[nH]c2=O)cc(C)c1[S+]([O-])c1ccc(Cl)cc1 (stereo not drawn) | 2.58
25 | Cc1cc(-n2ncc(=O)[nH]c2=O)cc(Cl)c1S(=O)(=O)c1ccc(Cl)cc1 | 1.71
26 | O=c1cnn(-c2ccc(S(=O)(=O)c3ccccc3)cc2)c(=O)[nH]1 | 1.04
27 | O=C(c1ccc(Cl)cc1)c1c(Cl)cc(-n2ncc(=O)[nH]c2=O)cc1Cl | 2.9
28 | CS(=O)(=O)c1ccc(-n2ncc(=O)[nH]c2=O)cc1 | -0.27
29 | O=c1cnn(-c2ccc([N+](=O)[O-])cc2)c(=O)[nH]1 | -0.03
30 | O=c1cnn(-c2ccc(Oc3ccccc3)cc2)c(=O)[nH]1 | -0.25
31 | O=c1cnn(-c2ccc(Oc3ccc(I)cc3)c(Cl)c2)c(=O)[nH]1 | 1.77
32 | CSc1ccc(Oc2ccc(-n3ncc(=O)[nH]c3=O)cc2C)cc1 | 2.23
33 | Cc1cc(-n2ncc(=O)[nH]c2=O)ccc1Oc1ccc(Br)cc1 | 1.7
34 | CSc1ccc(Oc2ccc(-n3ncc(=O)[nH]c3=O)cc2Cl)cc1 | 1.98
35 | CC(=O)c1ccc(Sc2c(C)cc(-n3ncc(=O)[nH]c3=O)cc2Cl)cc1 | 3.19
36 | O=c1cnn(-c2ccc(Cl)c(Cl)c2)c(=O)[nH]1 | 0.63
37 | CC(C)(C)c1ccc(Sc2ccc(-n3ncc(=O)[nH]c3=O)cc2Cl)cc1 | 0.51
38 | O=c1cnn(-c2ccc(Oc3ccc4cc(Br)ccc4c3)c(Cl)c2)c(=O)[nH]1 | 1.77
39 | O=c1cnn(-c2ccc(Sc3ccc4ccccc4c3)c(Cl)c2)c(=O)[nH]1 | 0.48
40 | CSc1ccc(Oc2c(C)cc(-n3ncc(=O)[nH]c3=O)cc2C)cc1 | 2.25
41 | COc1cc(-n2ncc(=O)[nH]c2=O)cc(OC)c1OC | -0.55
42 | CC(=O)c1ccc(Oc2c(C)cc(-n3ncc(=O)[nH]c3=O)cc2Cl)cc1 | 2.27
43 | Cc1cc(-n2ncc(=O)[nH]c2=O)ccc1Oc1ccc(Cl)cc1Cl | 1.69
44 | Cc1cc(-n2ncc(=O)[nH]c2=O)ccc1Oc1ccc(Cl)cc1 | 0.74
45 | O=c1cnn(-c2cccc(C(F)(F)F)c2)c(=O)[nH]1 | 0.93
46 | Cc1cc(-n2ncc(=O)[nH]c2=O)cc(Cl)c1Oc1ccc(Cl)cc1 | 1.98

Row | SMILES | Log 1/MEC
47 | CSc1ccc(Oc2c(C)cc(-n3ncc(=O)[nH]c3=O)cc2C)cc1C | 2.27
48 | Cc1cc(-n2ncc(=O)[nH]c2=O)ccc1Oc1ccc(S(C)(=O)=O)cc1 | 1.97
49 | Cc1cc(-n2ncc(=O)[nH]c2=O)cc(Cl)c1Oc1ccc(C(C)O)cc1 (stereo not drawn) | 2.27
50 | CCN(C)S(=O)(=O)c1ccc(Oc2c(C)cc(-n3ncc(=O)[nH]c3=O)cc2Cl)c(Cl)c1 | 2.11
51 | Cc1cc(-n2ncc(=O)[nH]c2=O)cc(Cl)c1Oc1ccc(S(=O)(=O)NC2CC2)cc1Cl | 1.51
52 | O=c1cnn(-c2cc(Cl)c(Cc3ccc(Cl)cc3)c(Cl)c2)c(=O)[nH]1 | 3.18
53 | O=c1cnn(-c2ccc(Oc3ccc(Cl)cc3Cl)c(Cl)c2)c(=O)[nH]1 | 1.71
54 | O=c1cnn(-c2ccc(F)c(C(F)(F)F)c2)c(=O)[nH]1 | 1.26
55 | N#Cc1cccc(-n2ncc(=O)[nH]c2=O)c1 | 0.85
56 | O=c1cnn(-c2ccc(Cc3ccc(Cl)cc3)c(Cl)c2)c(=O)[nH]1 | 1.64
57 | COc1cc(OC)cc(-n2ncc(=O)[nH]c2=O)c1 | -0.3
58 | O=c1cnn(-c2ccc(Br)c(C(F)(F)F)c2)c(=O)[nH]1 | 1.35
59 | O=c1cnn(-c2ccc(C(O)c3ccc(Cl)cc3)c(Cl)c2)c(=O)[nH]1 (stereo not drawn) | 2.26
60 | Cc1cc(-n2ncc(=O)[nH]c2=O)cc(C)c1C(=O)c1ccc(Cl)cc1 | 1.38
61 | Cc1cc(-n2ncc(=O)[nH]c2=O)ccc1C(O)c1ccccc1 (stereo not drawn) | 1.01
62 | C[C@@](C#N)(c1ccc(Cl)cc1)c1c(Cl)cc(-n2ncc(=O)[nH]c2=O)cc1Cl | 2.62
63 | N#C[C@H](c1ccc(Cl)cc1)c1c(Cl)cc(-n2ncc(=O)[nH]c2=O)cc1Cl | 3.61
64 | O=c1cnn(-c2ccc(Cl)c(C(F)(F)F)c2)c(=O)[nH]1 | 1.56
65 | O=C1c2ccccc2CSc2cc(-n3ncc(=O)[nH]c3=O)ccc21 | 1.04
66 | O=c1cnn(-c2cc(I)cc(I)c2)c(=O)[nH]1 | 1.17
67 | N#CC(c1ccc(Cl)cc1)c1c(Cl)cc(-n2ncc(=O)[nH]c2=O)cc1Cl (stereo not drawn) [DICLAZURIL] | 3.61
68 | Cc1cc(-n2ncc(=O)[nH]c2=O)cc(C)c1Sc1ccc(Cl)cc1 [TIAZURIL] | 2.86
